Experimental data pooled from the literature.
Target: Serine/threonine-protein kinase PLK3 (PLK3, Homo sapiens, UniProt Q9H4B4)

| Compound | assay | setting | remaining binding |
| --- | --- | --- | --- |
| C[C@H]1CCN(c2nccc(-c3cnn4ncccc34)n2)C1 | binding | 1 µM | 75% |
| O=C(Nc1c[nH]nc1C(=O)NC1CCNCC1)c1cc(F)cc(F)c1 | binding, competition with immobilised ligand | 1 µM | 86% |
| CCN1CCN(Cc2ccc(C(=O)Nc3ccc(C)c(Oc4ccc5c(c4)CC(=O)N5)c3)cc2C(F)(F)F)CC1 | binding, competition with immobilised ligand | 1 µM | 100% |
| O=C(Nc1cccnn1)N1CC(C/C=C/c2cncc(Oc3ccc(C(F)(F)F)cn3)n2)C1 | cell-free assay, competition with immobilised ligand | 1 µM | 80% |
| Nc1ncc2c(n1)-c1c([nH]c3ccc(C#CC4CC4)cc13)CCCC2 | binding, competition with immobilised ligand | 1 µM | 99% |
| O=C(c1ccc(Nc2ncc(Cl)c(-c3ccc(Cl)s3)n2)cc1)N1CCC(N2CCCC2)CC1 | binding, competition with immobilised ligand | 1 µM | 31% |
| CNC(=O)[C@@H]1CC[C@@H](n2c(-c3ccc4cnccc4c3)nc3ccc(C(=O)NCc4cccc(C(N)=O)c4)cc32)C1 | binding, competition with immobilised ligand | 1 µM | 100% |
| N[C@@H]1CCN(c2nccc(-c3cnn4ncccc34)n2)C1 | binding | 1 µM | 100% |
| NS(=O)(=O)c1cc(NC(=O)Cc2ccccc2)ccc1Oc1cccc(Cl)c1 | cell-free assay, competition with immobilised ligand | 1 µM | 87% |
| O=C(NCCCN1CCOCC1)c1ccc(Nc2ncc(Cl)c(-c3ccc(Cl)s3)n2)cc1 | binding, competition with immobilised ligand | 1 µM | 7.8% |
| C[C@@H]1CN(c2ccc3ncc(-c4ccc5[nH]nc(C6CC6)c5c4)n3n2)C[C@H](C)O1 | binding, competition with immobilised ligand | 0.5 µM | 98% |
| FC(F)(F)Oc1cccc(-c2cnc3ccc(-c4ccncc4)nn23)c1 | cell-free assay, competition with immobilised ligand | 5 µM | 63% |
| COc1ccc2cc(OCC3(C(=O)O)CN(C(=O)c4ccc(F)cc4)C3)ccc2c1 | cell-free assay, competition with immobilised ligand | 1 µM | 95% |
| COc1ccnn2ncc(-c3ccnc(N(C)C)n3)c12 | binding | 1 µM | 75% |
| CN(C)c1ncnc(-c2ccc3nc(Nc4cc(CN5CCN(C(=O)CC(F)(F)F)CC5)ccn4)[nH]c3c2)c1Cl | cell-free assay, competition with immobilised ligand | 1 µM | 100% |
| CN(CCCC(F)(F)F)c1nccc(-c2cnn3ncccc23)n1 | binding | 1 µM | 100% |
